Screening results as filed in PubChem BioAssay.
This is a sample that favours compounds with a hit; in the whole collection about 2.6% have one here.
Wnt bcat act: Wnt/beta-catenin pathway activation; Wnt/beta-catenin reporter cell assay, activator, plate reader; activation, % at 9.35 µM; hit rate 1.2% among 300,000; AID 743398; in the data active = activation above about 30%, passing the limit was not always enough; inconclusive = no clear call, values can overlap the other calls;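 note: 0% = neutral control wells and 100% = positive control wells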
MITF TRPM1 HTS: increases MITF-driven TRPM1 promoter luciferase signal. SK-MEL-5 TRPM1-promoter luciferase, 24 h; % of positive control, neutral wells = 0. activation, % at 12.5 µM. hit rate 0.75% among 300,000;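 active = mean activation of at least 80% with every replicate also reaching 80%; inconclusive = mean reaches 80% but some replicate falls short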;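 note: 0% = neutral control wells and 100% = parthenolide positive control wells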
Vif inh: HIV Vif inhibition; HEK293T cells, Vif self-association by quenched fluorescence, imaging, 24 h; inhibition, % at 7.49 µM; AID 602346; hit rate 0.35% among 340,000; in the data active = inhibition above about 50%, passing the limit was not always enough; inconclusive = no clear call, values can overlap the other calls; inactive = below about 31%
esBAF inh: inhibitors of esBAF chromatin remodeling in mouse ES cells | reporter increase, % at 12.5 µM | Bmi1-luciferase knock-in reporter, 24 h; 100% = twice the neutral-well signal | hit rate 2% among 350,000; in the data active = activation above about 40%; inconclusive = no clear call, values can overlap the other calls;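 note: 0% = median of the plate's neutral control wells and 100% = double that signal; a rise in the Bmi1 reporter signal indicates esBAF inhibition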
Xi reactivation: activators of X-chromosome reactivation in mouse fibroblasts; XiGFP mouse fibroblasts, % GFP-positive cells imaging, 3 d; cells co-treated with 5-aza-dC sensitizer; scaled so ellipticine positive control = 100%; activation, % at 7.58 µM; hit rate 0.055% among 360,000; AID 743238;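 active = mean normalized replicate activation at least 10% and every replicate at or above 10%; inconclusive = only one of the two criteria met; inactive = mean below 10% and not all replicates reach 10%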;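 note: 0% = median of on-plate neutral control wells and 100% = ellipticine 6 µM median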
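Assay system – SV40-immortalized XiGFP fibroblast cells, line 68-5-11 · Buffer or medium – DMEM supplemented with 5-aza-dC as sensitizing agent · Dosing – one concentration, pinned · Benchmarks – positive control ellipticine, 6 µM final · Times – 3 days compound exposure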
* hit, by the source's call; u = inconclusive; x = not tested or not shown.

SMILES	Wnt bcat act	MITF TRPM1 HTS	Vif inh	esBAF inh	Xi reactivation
NS(=O)(=O)c1ccc(N/N=C/c2ccc3c(c2)OCO3)c([N+](=O)[O-])c1	0	5	-1	x	0
CCCC1C(C#N)=C(N)Oc2cc(C)n(C)c(=O)c21 (stereo not drawn)	x	x	4	-20	x
CN(CC(=O)N1CCCCCC1)S(=O)(=O)c1ccc(F)cc1	8	31	9	54*	0
O=C(Nc1ccccc1)c1cc2ccccc2o1	35*	-8	x	-8	x
CS(=O)(=O)N1C[C@@H]2C(c3ccc(Br)cc3)[C@H](C1)N2Cc1ccc(F)cc1 (stereo partly drawn)	x	x	x	x	0
Cc1ccc(C(=O)Nc2ncccc2S(=O)(=O)c2ccccc2)cc1	20	100*	10	113*	0
Cc1ccc(S(=O)(=O)Nc2cccc3c2O[C@@H](CN(C)C(=O)Nc2ccc4c(c2)OCO4)[C@H](C)CN([C@H](C)CO)C3=O)cc1	x	x	x	28	0
C[C@@H]1CN([C@@H](C)CO)C(=O)c2cc(NC(=O)CCN3CCOCC3)ccc2O[C@H]1CN(C)S(=O)(=O)c1cn(C)cn1	x	x	x	-3	0
N#C[C@@H]1[C@@H](c2ccc(C#Cc3ccccc3F)cc2)[C@H](CO)N1C(=O)C1CCCCC1	x	x	x	15	0
CO[C@@H]1CC[C@@H]2CCN(C)C(=O)C[C@@H](c3ccccc3)CN(C)C(=O)c3cccc(C#N)c3OC[C@H]1O2	x	x	x	0	0
c1ccc(-n2nnc3ccccc32)nc1	x	76	0	61*	x
N#C/C(=C\c1ccc(N2CCOCC2)o1)C(=O)NCC1CCCO1 (stereo not drawn)	-1	-7	111*	0	0
Cc1cccc(NC(=O)c2ccccc2O)c1C	23	25	-8	x	x
CCCC(=O)N1CC2(CN(C(=O)NC(C)C)C2)c2c(n(C)c3cc(OC)ccc23)[C@H]1CO	x	x	x	x	0
O=C(c1cc(-c2cccc(Cl)c2)on1)N1CCCCCC1	21	113*	-10	63*	0
CO[C@@H]1CN(C)C(=O)c2ccc(NC(C)=O)cc2OC[C@H](C)N(C(=O)c2ccccc2)C[C@@H]1C	x	x	x	x	0
N/C(=N\OC(=O)c1ccc2ccccc2c1)c1ccncc1	34*	u	3	x	0
C[C@H]1CN([C@@H](C)CO)C(=O)c2cc(NC(=O)Nc3cccc4ccccc34)ccc2O[C@@H]1CN(C)C(=O)Nc1cccc2ccccc12	x	x	x	1	0
Cc1ccc(Nc2nc(C)cs2)cc1	58*	55	10	20	0
CCN(CC)C(=O)COc1ccc(-c2ccccc2)cc1	x	48	2	50*	x
O=C(Nc1cccnc1)c1cc(-c2ccc(Cl)cc2)on1	41*	129*	-3	15	0
CCC(=O)Nc1ccc2c(c1)OC[C@@H](C)N(C(=O)Cc1cccnc1)C[C@@H](C)[C@H](OC)CN(C)C2=O	x	x	x	1	0
Cc1ccc(NC(=O)c2ccc3c(c2)CCN3S(C)(=O)=O)cc1	45*	x	-3	66*	0
CC1=Nc2cc(C(=O)O)ccc2Sc2c(C)ccc(C)c21	-5	12	69*	x	0
Nc1ccccc1C#Cc1ccc2[nH]ccc2c1	u	61	-3	82*	0
SMILES	Wnt bcat act	MITF TRPM1 HTS	Vif inh	esBAF inh	Xi reactivation
C[C@H]1CCCCO[C@@H](CN(C)S(=O)(=O)c2ccccc2)[C@@H](C)CN([C@@H](C)CO)C(=O)c2cc(NC(=O)C3CCCCC3)ccc2O1	x	x	x	-1	0
O=[N+]([O-])c1ccc(Nc2ccc3ccccc3c2)nc1	0	80	-10	96*	x
N/C(=N\OC(=O)c1cc(Cl)ccc1Cl)c1ccncc1	-4	32	0	x	0
N#C/C(=C\c1ccc([N+](=O)[O-])cc1)c1ccccn1	39*	44	0	x	0
COc1ccc(-c2cnc3c(c2)C(=O)N([C@H](C)CO)C[C@@H](C)[C@@H](CN(C)C(=O)Cc2cccnc2)O3)cc1	x	x	x	-6	1
Clc1ccc(COn2c(-c3ccc(Cl)cc3)nc3ccccc32)cc1	19	2	-10	-2	x
CC(=O)Nc1ccc(N/C=C/C(=O)c2ccc(Cl)cc2)cc1	27	x	30	59*	0
CNC(=O)C[C@H]1CC[C@H]2[C@@H](COc3ccc(NC(=O)NC(C)C)cc3C(=O)N2C)O1	x	x	x	2	0
Cc1cc(C)cc(NC(=O)Nc2ccc(N3CCCCC3)cc2)c1	39*	x	-14	x	0
Nc1cccc(Oc2ccc3c(c2)C(=O)N(CC2CCCO2)C3=O)c1 (stereo not drawn)	15	65	2	50*	0
O=C(c1cccs1)N1CCN(C(=O)c2cccs2)C1=S	-1	-16	76*	14	0
COc1ccc(-c2ccc3c(c2)O[C@@H](CN(C)CC2CCOCC2)[C@H](C)CN([C@H](C)CO)S3(=O)=O)cc1	x	x	x	-2	0
O=C(C[C@@H]1C=C[C@H](NC(=O)c2ccc(F)cc2)[C@H](CO)O1)NCc1ccncn1	x	x	x	5	-1
COc1ccc(-c2nc3n(c2C)Cc2ccccc2-3)cc1	46*	x	-2	x	0
O=C(CN1CCOCC1)N1CC(=O)N2[C@H](C1)[C@H](c1ccc(-c3cccc(F)c3)cc1)[C@@H]2CO	x	x	x	x	0
O=C1N=c2ccccc2=C1c1sc(Nc2ccc(O)cc2)nc1O	27	27	-3	x	0
COc1ccc(S(=O)(=O)Nc2ccc3c(c2)CC(=O)N([C@@H](C)CO)C[C@H](C)[C@@H](CN(C)Cc2ccc(C(F)(F)F)cc2)O3)cc1	x	x	x	11	-1
Cc1ccc(OCC(=O)Nc2cc(NC(=O)COc3ccc(C)c(C)c3)cc(C(=O)O)c2)cc1C	8	x	-11	13	0
Cc1cccc(OCCNc2cc(N3CCN(C)CC3)ccc2[N+](=O)[O-])c1	x	6	3	x	x
CC(=O)n1nc(-c2ccccc2)cc1-c1ccccc1	64*	53	-3	x	0
Clc1ccc(Sc2cnc3ccccc3n2)cc1	11	u	-9	45*	x
Cc1ccccc1OCc1nc(-c2ccccc2)no1	x	97*	0	x	x
CC(=O)Nc1ccc(-c2cc3ccccc3o2)cc1	56*	x	5	27	x
C[C@@H]1CCCCO[C@H](CN(C)C(=O)NC2CCCCC2)[C@@H](C)CN([C@H](C)CO)C(=O)c2cc(NS(=O)(=O)c3cn(C)cn3)ccc2O1	x	x	x	x	-1
CCCC(=O)Nc1ccc2c(c1)OC[C@H](C)N(Cc1ccccc1)C[C@@H](C)[C@@H](OC)CN(C)C2=O	x	x	x	1	0
SMILES	Wnt bcat act	MITF TRPM1 HTS	Vif inh	esBAF inh	Xi reactivation
O=C(CNCc1ccc(Cl)cc1)Nc1ccc2c(c1)OCCO2	8	2	10	x	1
O=C(N[C@H]1CC[C@@H](CCNC(=O)C2CCCCC2)O[C@@H]1CO)c1ccncc1	x	x	x	-2	0
CN(C)c1ccc(-c2cccc3nccn23)cc1	0	x	0	5	0
CC(C)(C)c1ccc(C(=O)NCCCNC(=O)c2cccnc2)cc1	-4	12	-21	47*	0
Cc1cccc(/C=C/C(=O)c2ccc([N+](=O)[O-])o2)c1	-28	u	62*	-13	5
CC(=O)c1ccc(Nc2ncnc3c2oc2ccccc23)cc1	x	60	x	65*	x
O=C(COC(=O)C12CC3CC(CC(O)(C3)C1)C2)Nc1ccccc1OC(F)F	-4	x	-8	-3	x
